Consider 39 variants from the RNAGym collection of RNA variant scans (doi:10.1038/nmeth.2970).

The labels stand for the following.
B1: NELF-E aptamer (parent)
chain: CCCAACGACUGCCGAGCGAGAUUACGCUUGAGCGCCCCACUGAGGAUGCCCACGGGCGAUUGGGGCACGG

The variants in the data set derive from B1. The data set can be described thus: HiTS-RAP. To be noted: with NELF-E (Drosophila). In a few lines: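 Kd came from weighted Hill fits to the first binding curve, with intensities normalised to sequencing intensity and averaged per sequence, keeping only fits whose variance was below 1,000,000. That curve was imaged on an Illumina GAIIx flowcell, where sequenced aptamer DNA templates with a T7 promoter and ter site had been transcribed in situ by T7 RNA polymerase and halted by GST-Tus (30 minutes, 37°C). Before each image, clusters equilibrated for 30 minutes at room temperature with NELF-E-mOrange at 0.064 to 1000 nM in HEPES binding buffer.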
As usually defined, the Kd is the equilibrium constant for the complex coming apart. For the variant CCCAACGACUGCCGAGCGAGAUUACGCUUGAGCGCCCCACUGAGGAUGCCCACGGGUGAUUGGGGCGCGG [C57U A67G], the Kd came to 4.59 nM.

As for CCCAACGACUGCCGAGCGAGAUUACGCUUGAGCGCCCCACUGAGGAUGCCCACGGGCGUUUGGGGCACGG [A59U], the Kd was 72.2 nM.

In the case of CCCAACGACUGCCGAGCGAGAUUACGCUUGAGCGCCCCACUGAGGAUGCCCACGGGCGCUUGGGGCACGG [A59C], the Kd is 110 nM.

Take CCCAACGACUGCCGAGCGAGAUUACGCUUGAGCGCCCCACUGAGGAUGCCCACGGGCGGUUGGGGCACGG [A59G]: the equilibrium dissociation constant (Kd) amounted to 47.9 nM.

Take CCCAACGACUGCCGAGCGAGAUUACGCUUGAGCGCCCCACUGAGGAUACCCACGGGCGAUUGGGGCACGG [G48A]: the Kd came out at 9.57 nM.

On to CCCAACGACUGCCGAGCGAGAUUACGCUUGAGCGCCCCACUGAGGAUUCCCACGGGCGAUUGGGGCACGG [G48U], for which the equilibrium dissociation constant (Kd) worked out at 5.99 nM.

As to CCCAACGACUGCCGAGCGAGAUUACGCUUGAGCGCCCCACUGAGGAUCCCCACGGGCGAUUGGGGCACGG [G48C], the dissociation constant Kd came out at 85.4 nM.

Regarding CCCAACGACUGCCGAGCGAGAUUACGCUUGAGCGCCCCACUGAGGGUGCCCACAGGCGAUUGGGGCACGG [A46G G54A], the dissociation constant Kd was 129 nM.

With CCCAACGACUGCCGAGCGAGAUUACGCUUGAGCGCCCCACUGAGGAAGCCCACGGGCGAUUGGGGCUCGG [U47A A67U], the Kd worked out at 10.5 nM.

With CCCAACGACUGCCGAGCGAGAUUACGCUUGAGCGCCCCACUGAGGAAGCCCACGGGCGAUUGGGGCGCGG [U47A A67G], the Kd is 12 nM.

Take CCCAACGACUGCCGAGCGAGAUUACGCUUGAGCGCCCCACUGAGGAUUGCCACGGGCGAUUGGGGCACGG [G48U C49G]: the equilibrium dissociation constant (Kd) was found to be 5.14 nM.

With CCCAACGACUGCCGAGCGAGAUUACGCUUGAGCGCCCCACUGAGGAUGCCCUCGGGCGAUUGAGGCACGG [A52U G63A], the Kd was 50.8 nM.

On to CCCAACGACUGCCGAGCGAGAUUACGCUUGAGCGCCCCACUGAGGAUGCCCUCGGGCGAUUGUGGCACGG [A52U G63U], for which the Kd stood at 42.2 nM.

As for CCCAACGACUGCCGAGCGAGAUUACGCUUGAGCGCCCCACUGAGGAUGCCCACGGGCGAAUGGGGCACGG [U60A], the equilibrium dissociation constant (Kd) is 9.5 nM.

In the case of CCCAACGACUGCCGAGCGAGAUUACGCUUGAGCGCCCCACUGAGGAUGCCCUCGGACGAUUGGGGCACGG [A52U G56A], the Kd came out at 99 nM.

In the case of CCCAACGACUGCCGAGCGAGAUUACGCUUGAGCGCCCCACUGAGGAUGCCUGCGGGCGAUUGGGGCACGG [C51U A52G], the Kd was found to be 7.06 nM.

For CCCAACGACUGCCGAGCGAGAUUACGCUUGAGCGCCCCACUGAGGAUGUCCACGGGCGAUUGGGGCACGG [C49U], the dissociation constant Kd is 19.5 nM.

Regarding CCCAACGACUGCCGAGCGAGAUUACGCUUGAGCGCCCCACUGAGGAUGACCACGGGCGAUUGGGGCACGG [C49A], the equilibrium dissociation constant (Kd) is 20.6 nM.

CCCAACGACUGCCGAGCGAGAUUACGCUUGAGCGCCCCACUGAGGAUGGCCACGGGCGAUUGGGGCACGG [C49G]: the equilibrium dissociation constant (Kd) came to 9.21 nM.

Turning to CCCAACGACUGCCGAGCGAGAUUACGCUUGAGCGCCCCACUGAGGAUGCGCACGGGCGAUUGGGGCACGG [C50G], the dissociation constant (Kd) turned out to be 6.31 nM.

As for CCCAACGACUGCCGAGCGAGAUUACGCUUGAGCGCCCCACUGAGGAUGCUCACGGGCGAUUGGGGCACGG [C50U], the Kd is 12.2 nM.

Consider CCCAACGACUGCCGAGCGAGAUUACGCUUGAGCGCCCCACUGAGGAUGCACACGGGCGAUUGGGGCACGG [C50A], for which the Kd is 14.7 nM.

Regarding CCCAACGACUGCCGAGCGAGAUUACGCUUGAGCGCCCCACUGAGGAUGCCCAGUGGCGAUUGGGGCACGG [C53G G54U], the Kd turned out to be 4.24 nM.

As to CCCAACGACUGCCGAGCGAGAUUACGCUUGAGCGCCCCACUGAGGAUGCCCACGGGCAAUUGGGGCACGG [G58A], the Kd came to 9.31 nM.

Take CCCAACGACUGCCGAGCGAGAUUACGCUUGAGCGCCCCACUGAGGAUGCCCACGGGCCAUUGGGGCACGG [G58C]: the dissociation constant Kd came out at 65.3 nM.

Turning to CCCAACGACUGCCGAGCGAGAUUACGCUUGAGCGCCCCACUGAGGAUGCCCACGGGCUAUUGGGGCACGG [G58U], the dissociation constant Kd was found to be 9.77 nM.

In the case of CCCAACGACUGCCGAGCGAGAUUACGCUUGAGCGCCCCACUGAGGAUGCCCUCGGGCGAUUGGGGUACGG [A52U C66U], the Kd worked out at 15.1 nM.

Consider CCCAACGACUGCCGAGCGAGAUUACGCUUGAGCGCCCCACUGAGGAGUCCCACGGGCGAUUGGGGCACGG [U47G G48U], for which the Kd worked out at 6.17 nM.

On to CCCAACGACUGCCGAGCGAGAUUACGCUUGAGCGCCCCACUGAGGAUGCCCGUGGGCGAUUGGGGCACGG [A52G C53U], for which the Kd was 6.67 nM.

As to CCCAACGACUGCCGAGCGAGAUUACGCUUGAGCGCCCCACUGAGGAUGCCCACCGGCGAUUGGGGCACGG [G54C], the Kd turned out to be 10.6 nM.

For the variant CCCAACGACUGCCGAGCGAGAUUACGCUUGAGCGCCCCACUGAGGAUGCCCACUGGCGAUUGGGGCACGG [G54U], the dissociation constant Kd worked out at 6.39 nM.

Turning to CCCAACGACUGCCGAGCGAGAUUACGCUUGAGCGCCCCACUGAGGAUGCCCACAGGCGAUUGGGGCACGG [G54A], the Kd was 11.8 nM.

Turning to CCCAACGACUGCCGAGCGAGAUUACGCUUGAGCGCCCCACUGAGGAUGCCCAGGGGCGAUUGGGGCACGG [C53G], the dissociation constant (Kd) amounted to 5.16 nM.

Regarding CCCAACGACUGCCGAGCGAGAUUACGCUUGAGCGCCCCACUGAGGAUGCCCAAGGGCGAUUGGGGCACGG [C53A], the Kd was 4.92 nM.

For CCCAACGACUGCCGAGCGAGAUUACGCUUGAGCGCCCCACUGAGGAUGCCCAUGGGCGAUUGGGGCACGG [C53U], the dissociation constant Kd was determined as 3.8 nM.

On to CCCAACGACUGCCGAGCGAGAUUACGCUUGAGCGCCCCACUGAGGGUGCCCACGGGCGAUUGGGGCACGG [A46G], for which the dissociation constant Kd is 26.5 nM.

In the case of CCCAACGACUGCCGAGCGAGAUUACGCUUGAGCGCCCCACUGAGGCUGCCCACGGGCGAUUGGGGCACGG [A46C], the dissociation constant Kd is 9.89 nM.

As to CCCAACGACUGCCGAGCGAGAUUACGCUUGAGCGCCCCACUGAGGUUGCCCACGGGCGAUUGGGGCACGG [A46U], the Kd came to 63.2 nM.

For the variant CCCAACGACUGCCGAGCGAGAUUACGCUUGAGCGCCCCACUGAGGUUGCCCACGGGCGGUUGGGGCACGG [A46U A59G], the equilibrium dissociation constant (Kd) was 60.5 nM.
